The results in this text go back to ChEMBL document CHEMBL4052629, “Scutellarin derivatives as apoptosis inducers: Design, synthesis and biological evaluation” (Eur J Med Chem, 2017).

Data set [1] has as its system PC-3. As to the kind of experiment: Induction of apoptosis in human PC3 cells assessed as chromatin condensation at 0.16 to 1.25 uM after 48 hrs by Hoechst 33258 staining-based fluorescent microscopic analysis. The class given is functional, cell-based. The essentials: (§1)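 PC-3 cells grown on sterile cover slips were exposed to 0, 0.16, 0.31 or 1.25 μM, or vehicle, for 48 h. Then fixed with 4% paraformaldehyde for 10 min, washed twice in PBS, stained with Hoechst 33258 for 5 min and washed again. Nuclei imaged at 350 nm excitation and 460 nm emission.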

Data set [2] concerns PC-3. As to the kind of experiment: Induction of apoptosis in human PC3 cells assessed as early apoptotic cells at 0.16 uM after 72 hrs by Annexin V-APC/7-AAD or propidium iodide staining-based flow cytometric analysis (reference value: 4.09%). The class given is functional. (A flow cytometer gives signals particle by particle.)
Data set [3] deals with L02. The data set is described as follows: Induction of apoptosis in human LO2 cells assessed as early apoptotic cells at 1.25 uM after 72 hrs by Annexin V-FITC/7-AAD or propidium iodide staining-based flow cytometric analysis (reference value: 3.65%). The class given is cell-based. The following applies: l02, 72 h.
Data set [4] deals with PC-3. The data set is described as follows: Induction of apoptosis in human PC3 cells assessed as cell shrinkage at 0.16 to 1.25 uM after 48 hrs by Hoechst 33258 staining-based fluorescent microscopic analysis. The class given is functional. The essentials: as §1
In data set [5] the test system is PC-3. As to the kind of experiment: Induction of apoptosis in human PC3 cells assessed as nuclear fragmentation at 0.16 to 1.25 uM after 48 hrs by Hoechst 33258 staining-based fluorescent microscopic analysis. The class given is functional, cell-based. The essentials:
as §1

In data set [6] the test system is PC-3. As to the kind of experiment: Cell cycle arrest in human PC3 cells assessed as accumulation at G2/M phase at 0.16 uM after 72 hrs by propidium iodide staining-based flow cytometric analysis (reference value: 10.19%). The class given is functional. The essentials: (§2)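 Concentrations used were 0, 0.3, 0.6 and 1.2 μM in HepG2 and 0, 0.16, 0.31 and 1.25 μM in PC-3, with untreated cells as control, for 72 h. Cells were trypsinized, washed in PBS, fixed in cold ethanol at 4 °C overnight, then incubated 30 min in PBS containing RNase A and propidium iodide. DNA content was read by flow cytometry to give phase distribution.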

Data set [7] concerns PC-3. As to the kind of experiment: Induction of apoptosis in human PC3 cells assessed as viable cells at 0.31 uM after 72 hrs by Annexin V-APC/7-AAD or propidium iodide staining-based flow cytometric analysis (reference value: 88.74%). It counts as functional. The following applies: PC-3, 72 h, read-out: Activity.
Data set [8] relates to PC-3. As to the kind of experiment: Cell cycle arrest in human PC3 cells assessed as accumulation at G2/M phase at 0.31 uM after 72 hrs by propidium iodide staining-based flow cytometric analysis (reference value: 10.19%). It counts as functional. The essentials: as §2
Data set [9] has as its system PC-3. The data set is described as follows: Induction of apoptosis in human PC3 cells assessed as late apoptotic cells at 0.16 uM after 72 hrs by Annexin V-APC/7-AAD or propidium iodide staining-based flow cytometric analysis (reference value: 4.74%). It counts as functional.
In data set [10] the test system is PC-3. The data set is described as follows: Induction of apoptosis in human PC3 cells assessed as necrotic cells at 0.31 uM after 72 hrs by Annexin V-APC/7-AAD or propidium iodide staining-based flow cytometric analysis (reference value: 2.43%). It counts as functional.
For data set [11], the system named is PC-3. As to the kind of experiment: Cell cycle arrest in human PC3 cells assessed as accumulation at G2/M phase at 1.25 uM after 72 hrs by propidium iodide staining-based flow cytometric analysis (reference value: 10.19%). It counts as functional. The essentials: as §2
The test system of data set [12] is PC-3. The data set is described as follows: Induction of apoptosis in human PC3 cells after 72 hrs by Annexin V-APC/7-AAD or propidium iodide staining-based flow cytometric analysis. It counts as functional, cell-based.
For data set [13], the system named is L02. The data set is described as follows: Induction of apoptosis in human LO2 cells assessed as early apoptotic cells at 1.2 uM after 72 hrs by Annexin V-FITC/7-AAD or propidium iodide staining-based flow cytometric analysis (reference value: 3.65%). The class given is cell-based. As to conditions: l02, 72 h.
The test system of data set [14] is HepG2. The data set is described as follows: Cell cycle arrest in human HepG2 cells assessed as accumulation at G2/M phase at 1.2 uM after 72 hrs by propidium iodide staining-based flow cytometric analysis (reference value: 21.4%). It counts as functional. The essentials:
as §2

The test system of data set [15] is HepG2. The data set is described as follows: Cell cycle arrest in human HepG2 cells assessed as accumulation at G2/M phase at 0.6 uM after 72 hrs by propidium iodide staining-based flow cytometric analysis (reference value: 21.4%). The class given is functional. The essentials:
as §2

Data set [16] relates to L02. The data set is described as follows: Induction of apoptosis in human LO2 cells assessed as necrotic cells at 1.2 uM after 72 hrs by Annexin V-FITC/7-AAD or propidium iodide staining-based flow cytometric analysis (reference value: 1.99%). The following applies: l02, 72 h. The class given is cell-based.
For data set [17], the system named is HepG2. As to the kind of experiment: Induction of apoptosis in human HepG2 cells assessed as reduction in procaspase-3 expression levels at 2 uM after 24 hrs by membrane-based sandwich immunoassay. The class given is functional, cell-based. The essentials:
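HepG2 cells exposed to 2 μM for 24 h. Proteins extracted per kit protocol. Relative levels of 35 apoptosis-related proteins measured on a human apoptosis antibody array.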

Data set [18] concerns HepG2. The data set is described as follows: Induction of apoptosis in human HepG2 cells assessed as rupture of cell membrane at 1.2 uM after 48 hrs by Hoechst 33258 staining-based fluorescent microscopic analysis. It counts as functional. The essentials: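 HepG2 cells on sterile cover slips in 6-well plates exposed to 0, 0.3, 0.6 or 1.2 μM, or vehicle, for 48 h. Fixed in 4% paraformaldehyde for 10 min, PBS-washed, stained with Hoechst 33258 for 5 min. Nuclear morphology and adherent cell number viewed at 350 nm excitation / 460 nm emission. Non-treated cells served as control.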

The test system of data set [19] is L02. As to the kind of experiment: Induction of apoptosis in human LO2 cells assessed as late apoptotic cells at 1.2 uM after 72 hrs by Annexin V-FITC/7-AAD or propidium iodide staining-based flow cytometric analysis (reference value: 0.11%). The following applies: l02, 72 h. The class given is cell-based.
A short description of data set [20]: Induction of apoptosis in human LO2 cells assessed as viable cells at 1.2 uM after 72 hrs by Annexin V-FITC/7-AAD or propidium iodide staining-based flow cytometric analysis (reference value: 94.26%). The following applies: read-out: Activity. The class given is cell-based, L02.
In data set [21] the test system is HepG2. The data set is described as follows: Induction of apoptosis in human HepG2 cells assessed as reduction in HO-1 expression levels at 2 uM after 24 hrs by membrane-based sandwich immunoassay. The class given is functional, cell-based. The essentials: (§3)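 HepG2 cells treated at 2 μM for 24 h; protein extracts prepared per the kit protocol. Relative levels of 35 apoptosis-related proteins measured with a human apoptosis antibody array.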

Data set [22] relates to HepG2. As to the kind of experiment: Cell cycle arrest in human HepG2 cells assessed as accumulation at G1 phase at 0.6 uM after 72 hrs by propidium iodide staining-based flow cytometric analysis (reference value: 34%). It counts as functional. The essentials: as §2
Data set [23] deals with HepG2. The data set is described as follows: Induction of apoptosis in human HepG2 cells assessed as reduction in HO-2 expression levels at 2 uM after 24 hrs by membrane-based sandwich immunoassay. The class given is functional, cell-based. The essentials: as §3
The test system of data set [24] is HepG2. As to the kind of experiment: Induction of apoptosis in human HepG2 cells assessed as reduction in mitochondrial membrane potential at 0.3 uM after 48 hrs by JC-1 staining-based flow cytometric analysis (reference value: 1.6%). The class given is functional. More on the design: scale not given: the % may be the effect or the level left. The essentials: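 HepG2 cells cultured overnight, then incubated in triplicate with 0, 0.3, 0.6 or 1.2 μM, or vehicle, for 48 h. Stained with the cationic dye JC-1. Flow cytometry gave the percentage of cells with healthy versus collapsed mitochondrial membrane potential.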

Data set [25] relates to HepG2. The data set is described as follows: Induction of apoptosis in human HepG2 cells assessed as late apoptotic cells at 0.6 uM after 72 hrs by Annexin V-APC/7-AAD or propidium iodide staining-based flow cytometric analysis (reference value: 4.14%). It counts as functional.
In data set [26] the test system is HepG2. The data set is described as follows: Cell cycle arrest in human HepG2 cells assessed as accumulation at S phase at 1.2 uM after 72 hrs by propidium iodide staining-based flow cytometric analysis (reference value: 44.6%). The class given is functional. The essentials: as §2

Calls of active or inactive are those of the source. The calls are words filed in the database; no cut-off is given here.

On to `COc1ccc(-c2cc(=O)c3c(O)c(OC)c(O[C@@H]4O[C@H](C(=O)NCCOc5no[n+]([O-])c5S(=O)(=O)c5ccccc5)[C@@H](O)[C@H](O)[C@H]4O)cc3o2)cc1`, for which the result in the data set with PC-3 [1], in the data set on PC-3 [4] and in the data set with PC-3 [5] was Active. In addition, the Activity in the data set with PC-3 [2] is 3.71%; in the data set on L02 [3], 17.35%; in the data set with PC-3 [6] it was 11.62%; in the data set on PC-3 [8] it was 13.48%; in the data set with PC-3 [9], 12.75%; with PC-3 [10], 2.76%. For the same compound, the Activity in the data set with PC-3 [11] is 9.1%; in the data set with PC-3 [12], “Dose-dependent effect”. In addition, the viability at 0.31 µM in the data set with PC-3 [7] was found to be 61.6%.
`O=C(NCCCOc1no[n+]([O-])c1S(=O)(=O)c1ccccc1)[C@H]1O[C@@H](Oc2cc3oc(-c4ccc(OCc5ccccc5)cc4)cc(=O)c3c(O)c2OCc2ccccc2)[C@H](O)[C@@H](O)[C@@H]1O`: the Activity with L02 [13] came to 14.2%; in the data set with HepG2 [14], 3.24%; in the data set with HepG2 [15], 17.54%; with L02 [16], 1.53%; with L02 [19], 2.76%; with HepG2 [22] it was 32.02%. Besides, the Activity with HepG2 [24] is 15.14%; in the data set with HepG2 [25] it was 19.97%; with HepG2 [26], 69.63%. For the same compound, the outcome with HepG2 [17], in the data set with HepG2 [18], in the data set on HepG2 [21] and with HepG2 [23] was Active. In [20], the viability at 72 h, 1.2 µM worked out at 81.5%.
